In ChEMBL document CHEMBL3608210, “LC-MS- and (1)H NMR Spectroscopy-Guided Identification of Antifungal Diterpenoids from Sagittaria latifolia” (J Nat Prod, 2015):
Values after ≈ are worked out from the molar mass of the structure shown. Active and inactive are the calls of the source. No cut-off for these calls is given here.

What was measured:
Cryptococcus neoformans [1] = assay: Antifungal activity against Cryptococcus neoformans ATCC 90113 assessed as inhibition of microbial growth incubated for 72 hrs at 30 degC by modified CLSI protocol based method; format: functional, organism-based; conditions: ATCC 90113, 72 h
In short: (§1)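 Strains were obtained from ATCC, and amphotericin B served as the positive control. IC50 was the concentration giving 50% growth inhibition of fungal cells. MIC was the lowest concentration allowing no detectable growth. The highest concentration tested was 20 μg/mL.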

LLC-PK1 = assay: Cytotoxicity against pig LLC-PK1 cells assessed as reduction in cell viability incubated for 48 hrs by neutral red based assay; conditions: Sus scrofa, LLC-PK1, 48 h
In short: (§2)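 Vero (African green monkey kidney […]) and LLC-PK1 (pig kidney epithelial) cells were obtained from ATCC. Cytotoxicity was read by neutral red uptake, with doxorubicin as the positive control. IC50 was taken as the concentration giving 50% growth inhibition of the mammalian cells.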

Vero = assay: Cytotoxicity against african green monkey Vero cells assessed as reduction in cell viability incubated for 48 hrs by neutral red based assay; conditions: Chlorocebus sabaeus; in short: as §2
[2] = system: Cryptococcus bacillisporus; assay: Antifungal activity against Cryptococcus gattii ATCC 32609 assessed as inhibition of microbial growth incubated for 72 hrs at 30 degC by modified CLSI protocol based method; format: functional, organism-based; conditions: ATCC 32609, 72 h; in short: as §1
Cryptococcus neoformans [3] = assay: Antifungal activity against Cryptococcus neoformans ATCC 90113 assessed as inhibition of microbial growth at 20 ug/ml incubated for 72 hrs at 30 degC by modified CLSI protocol based method; format: functional, organism-based; in short: as §1

## C=C[C@@]1(C)CC[C@H]2C(=CC[C@H]3[C@@](C)(CO)CCC[C@]23C)C1
Cryptococcus neoformans [1]
  IC50: 9.2 µg/mL
  MIC: > 20 µg/mL
LLC-PK1
  IC50: 42.5 µg/mL (≈ 147 µM)
Vero
  IC50: 37.5 µg/mL (≈ 130 µM)
[2]
  IC50: 6.8 µg/mL
  MIC: 20 µg/mL

## C=C[C@@]1(C)CC[C@H]2C(=CC[C@H]3[C@@](C)(CO[C@@H]4O[C@@H](CO)[C@H](O)[C@H]4O)CCC[C@]23C)C1
Cryptococcus neoformans [1]
  IC50: 3.7 µg/mL
  MIC: > 20 µg/mL
LLC-PK1
  IC50: 21.5 µg/mL (≈ 51.1 µM)
Vero
  IC50: 30 µg/mL (≈ 71.3 µM)
[2]
  IC50: 1.8 µg/mL
  MIC: 20 µg/mL

## C=C[C@@]1(C)CC[C@H]2C(=CC[C@H]3[C@@](C)(CO[C@@H]4O[C@@H](COC(C)=O)[C@H](O)[C@H]4O)CCC[C@]23C)C1
Cryptococcus neoformans [3]
  growth inhibition (GI): inactive

## COc1cccc2c1C(=O)c1c(O)c3c(c(O)c1C2=O)C[C@@](O)(C(=O)CO)C[C@@H]3O[C@H]1C[C@H](N)[C@H](O)[C@H](C)O1 [DOXORUBICIN]
LLC-PK1
  IC50: 0.4 µg/mL (≈ 0.736 µM)
Vero
  IC50: 5.4 µg/mL (≈ 9.94 µM)

## C[C@@H]1[C@H](O)[C@@H](C)/C=C/C=C/C=C/C=C/C=C/C=C/C=C/[C@H](O[C@@H]2O[C@H](C)[C@@H](O)[C@H](N)[C@@H]2O)C[C@@H]2O[C@](O)(C[C@@H](O)C[C@@H](O)[C@H](O)CC[C@@H](O)C[C@@H](O)CC(=O)O[C@H]1C)C[C@H](O)[C@H]2C(=O)O [AMPHOTERICIN B]
Cryptococcus neoformans [1]
  MIC: 0.7 µg/mL
[2]
  IC50: 0.1 µg/mL
  MIC: 0.3 µg/mL
